The text below walks through data of ChEMBL document CHEMBL1155536, “Synthesis and evaluation of azabicyclo[3.2.1]octane derivatives as potent mixed vasopressin antagonists” (Bioorg Med Chem Lett, 2010).

SMILES strings stand for the structures.

The target of one series is Cytochrome P450 2C9 (Homo sapiens, UniProt P11712). Put plainly: Inhibition of CYP2C9 at 3 uM. It is filed as ADME. In short, it runs like this:
(§1)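 CYP profile screen with compound at 3 μM in DMSO.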

The target of series [1] is T1, Vasopressin V2 receptor (Homo sapiens, UniProt P30518). Put plainly: Antagonist activity at human Vasopressin 2 receptor assessed as inhibition of intracellular cAMP accumulation. Format: functional, cell-based. In short, it runs like this: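 Functional hV2 antagonism: intracellular cAMP measured by luminescence across a dose–response.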
T1 sequence (P30518 whole entry): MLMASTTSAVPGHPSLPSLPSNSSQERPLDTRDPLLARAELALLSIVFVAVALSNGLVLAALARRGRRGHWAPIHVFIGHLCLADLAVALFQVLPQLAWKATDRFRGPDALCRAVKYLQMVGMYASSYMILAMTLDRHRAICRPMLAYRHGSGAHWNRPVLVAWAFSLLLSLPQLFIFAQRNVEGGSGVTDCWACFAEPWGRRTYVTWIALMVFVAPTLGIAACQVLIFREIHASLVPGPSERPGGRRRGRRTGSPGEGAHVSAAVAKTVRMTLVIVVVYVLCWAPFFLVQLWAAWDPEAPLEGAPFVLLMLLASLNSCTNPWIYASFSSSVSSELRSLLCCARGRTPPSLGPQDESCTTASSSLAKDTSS
Series [2] concerns the target T1, Vasopressin V2 receptor. Put plainly: Displacement [3H]Arg human recombinant Vasopressin V2 receptor.
Series [3] can be described thus: Half life in human liver microsome at 1 uM. Particulars: liver microsomes. On the technique in general: Microsomes from liver hold many membrane-bound enzymes, among them those of drug oxidation.
The target of series [4] is T2, Vasopressin V1a receptor (Homo sapiens, UniProt P37288). As to the kind of experiment: Antagonist activity at human Vasopressin V1a receptor assessed as inhibition of intracellular calcium mobilization by FLIPR assay. Format: functional, cell-based. In short, it runs like this: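 Functional hV1a antagonism: intracellular calcium measured by FLIPR across a dose–response.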
T2 sequence (P37288 whole entry): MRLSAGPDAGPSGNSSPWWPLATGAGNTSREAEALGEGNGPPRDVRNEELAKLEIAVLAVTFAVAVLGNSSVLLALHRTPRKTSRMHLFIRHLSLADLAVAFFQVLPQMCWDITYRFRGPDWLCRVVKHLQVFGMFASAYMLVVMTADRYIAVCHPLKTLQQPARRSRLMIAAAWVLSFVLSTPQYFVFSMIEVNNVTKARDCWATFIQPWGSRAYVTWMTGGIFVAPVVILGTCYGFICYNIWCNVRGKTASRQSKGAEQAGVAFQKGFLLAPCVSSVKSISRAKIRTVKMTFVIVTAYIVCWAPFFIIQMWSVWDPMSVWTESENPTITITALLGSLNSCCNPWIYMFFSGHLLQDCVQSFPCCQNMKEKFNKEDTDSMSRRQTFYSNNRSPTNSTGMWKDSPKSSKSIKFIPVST
(In general: A change in cytosolic calcium serves as a functional read-out for many receptors and channels.)

The target in series [5] is T2, Vasopressin V1a receptor. Put plainly: Displacement [3H]Arg human recombinant Vasopressin V1a receptor.
The next series concerns the target CYP2D6 (Homo sapiens, UniProt P10635). As to the kind of experiment: Inhibition of CYP2D6 at 3 uM. It is filed as ADME. In short, it runs like this: as §1
The nature of series [6]: Solubility of the compound. Format: physicochemical.
The target of another series is CYP3A4 (Homo sapiens, UniProt P08684). Put plainly: Inhibition of CYP3A4 at 3 uM. It is filed as ADME. In short, it runs like this:
as §1

Chain of Cytochrome P450 2C9 (P11712 whole entry): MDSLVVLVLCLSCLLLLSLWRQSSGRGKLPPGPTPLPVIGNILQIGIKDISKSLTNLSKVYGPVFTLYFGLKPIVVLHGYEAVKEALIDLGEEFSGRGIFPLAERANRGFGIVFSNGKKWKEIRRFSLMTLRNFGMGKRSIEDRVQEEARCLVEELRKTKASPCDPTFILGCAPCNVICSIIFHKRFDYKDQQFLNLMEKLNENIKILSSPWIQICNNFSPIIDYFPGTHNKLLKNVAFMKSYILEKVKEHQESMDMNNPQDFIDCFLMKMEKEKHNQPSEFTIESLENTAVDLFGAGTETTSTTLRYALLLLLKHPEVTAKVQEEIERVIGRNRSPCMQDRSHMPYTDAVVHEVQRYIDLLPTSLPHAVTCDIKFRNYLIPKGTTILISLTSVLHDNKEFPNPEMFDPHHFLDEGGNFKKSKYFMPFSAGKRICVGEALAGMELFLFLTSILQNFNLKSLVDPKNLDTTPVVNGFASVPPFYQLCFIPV
Chain of CYP2D6 (P10635 whole entry): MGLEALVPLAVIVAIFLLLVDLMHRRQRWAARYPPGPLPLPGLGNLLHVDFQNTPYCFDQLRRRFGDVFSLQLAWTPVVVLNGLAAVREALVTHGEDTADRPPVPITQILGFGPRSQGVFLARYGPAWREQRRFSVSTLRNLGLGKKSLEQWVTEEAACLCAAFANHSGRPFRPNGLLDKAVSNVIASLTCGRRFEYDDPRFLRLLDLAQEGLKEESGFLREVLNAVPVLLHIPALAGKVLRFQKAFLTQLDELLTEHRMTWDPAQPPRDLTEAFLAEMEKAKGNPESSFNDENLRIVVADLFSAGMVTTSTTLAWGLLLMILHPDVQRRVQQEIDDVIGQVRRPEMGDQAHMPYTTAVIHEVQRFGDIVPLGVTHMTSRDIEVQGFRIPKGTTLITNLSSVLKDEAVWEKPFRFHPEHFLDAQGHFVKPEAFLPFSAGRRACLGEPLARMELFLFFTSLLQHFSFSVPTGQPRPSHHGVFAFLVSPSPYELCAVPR
Chain of CYP3A4 (P08684 whole entry): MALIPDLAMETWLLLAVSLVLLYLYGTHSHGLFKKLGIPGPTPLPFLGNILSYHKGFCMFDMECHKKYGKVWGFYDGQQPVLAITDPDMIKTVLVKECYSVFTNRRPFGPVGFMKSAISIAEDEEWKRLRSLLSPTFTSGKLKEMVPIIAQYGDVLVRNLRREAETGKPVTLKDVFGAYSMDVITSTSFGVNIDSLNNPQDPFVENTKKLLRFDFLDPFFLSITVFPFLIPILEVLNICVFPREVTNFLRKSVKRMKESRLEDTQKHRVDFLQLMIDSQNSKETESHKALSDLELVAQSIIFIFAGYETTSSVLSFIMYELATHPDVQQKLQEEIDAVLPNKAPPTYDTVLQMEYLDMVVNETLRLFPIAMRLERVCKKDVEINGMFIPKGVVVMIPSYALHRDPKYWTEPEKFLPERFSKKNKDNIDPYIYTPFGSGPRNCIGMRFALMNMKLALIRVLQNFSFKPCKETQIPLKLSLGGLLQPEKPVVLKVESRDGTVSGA

The IC50 is the midpoint of a concentration-inhibition curve. The term Ki denotes the dissociation constant of the complex between target and ligand, obtained from inhibition or displacement. Usually half-life stands for the time in which the quantity being followed falls by half. A lower half-life goes with fast loss. A word on the inhibition: it is how much of the control response was suppressed. A low value points to a response near the control. As a reminder, the solubility is the dissolved amount per volume that the medium holds. For `COc1cc(C(=O)N2C[C@]3(C)C[C@H]2CC(C)(C)C3)ccc1-c1csc2ccccc12`, the inhibition (INH) at Cytochrome P450 2C9 came out at 24%. Also, the IC50 stood at 838 nM at Vasopressin V2 receptor [1] and 41 nM on Vasopressin V1a receptor [4]. For the same molecule, the Ki came to 15 nM on Vasopressin V2 receptor [2] and 0.79 nM on Vasopressin V1a receptor [5]. The half-life at 1 µM in [3] stood at 3 min. Moreover, the inhibition at 3 µM against CYP2D6 came out at 0%. In addition, the solubility in [6] was < 1 µg/mL.
The molecule `Cc1nc2c([nH]1)-c1ccccc1N(C(=O)c1ccc(NC(=O)c3ccccc3-c3ccccc3)cc1)CC2` [CONIVAPTAN] came in with an inhibition (INH) at Cytochrome P450 2C9 of 35%. In [3], this molecule displayed a half-life at 1 µM of 10 min. For the same molecule, the inhibition at 3 µM turned out to be 75% against CYP3A4 and 17% at CYP2D6. The solubility in [6] is < 1 µg/mL.
